Data: ChEMBL document CHEMBL1152173, “Synthesis and in vitro evaluation of the antifungal activities of dihydropyrimidinones” (2008)
Values after ≈ are worked out from the molar mass of the structure shown. Active and inactive are the calls of the source. The calls are words filed in the database; no cut-off is given here.

Experiments:
[1] = test system: Trichoderma hamatum; assay: Antifungal activity against Trichoderma hamatum assessed as radial growth at 5% after 24 hrs by poison food technique of Flack relative to control; type: functional
In short: (§1)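 Acetone stock added to molten sterilized PDA to final 0.5–7%, plated in 90 mm dishes with compound-free plates as control. Each plate was inoculated with a 9 mm disc from a 4-day-old culture, incubated at 25 ± 1 °C, and colony diameter measured at 24 h intervals. % inhibition = (control − treatment)/control × 100; three replicates averaged.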

[2] = test system: Aspergillus niger; assay: Antifungal activity against Aspergillus niger assessed as radial growth at 0.5% after 72 hrs by poison food technique of Flack relative to control; type: functional
[3] = test system: Aspergillus niger; assay: Antifungal activity against Aspergillus niger assessed as radial growth at 1% after 48 hrs by poison food technique of Flack relative to control; type: functional
[4] = test system: Trichoderma hamatum; assay: Antifungal activity against Trichoderma hamatum assessed as radial growth at 7% after 48 hrs by poison food technique of Flack relative to control; type: functional; in short: as §1
[5] = test system: Trichoderma koningii; assay: Antifungal activity against Trichoderma koningii assessed as radial growth at 3% after 72 hrs by poison food technique of Flack relative to control; type: functional; in short: as §1
[6] = test system: Trichoderma koningii; assay: Antifungal activity against Trichoderma koningii assessed as radial growth at 0.5% after 72 hrs by poison food technique of Flack relative to control; type: functional; in short: as §1
[7] = test system: Trichoderma koningii; assay: Antifungal activity against Trichoderma koningii assessed as radial growth at 0.5% after 24 hrs by poison food technique of Flack relative to control; type: functional; in short: as §1
[8] = test system: Trichoderma koningii; assay: Antifungal activity against Trichoderma koningii assessed as radial growth at 5% after 24 hrs by poison food technique of Flack relative to control; type: functional; in short: as §1
[9] = test system: Trichoderma hamatum; assay: Antifungal activity against Trichoderma hamatum assessed as radial growth at 3% after 48 hrs by poison food technique of Flack relative to control; type: functional
[10] = test system: Aspergillus niger; assay: Antifungal activity against Aspergillus niger assessed as radial growth at 5% after 24 hrs by poison food technique of Flack relative to control; type: functional
[11] = test system: Trichoderma koningii; assay: Antifungal activity against Trichoderma koningii assessed as radial growth at 1% after 72 hrs by poison food technique of Flack relative to control; type: functional; in short: as §1
[12] = test system: Trichoderma hamatum; assay: Antifungal activity against Trichoderma hamatum assessed as radial growth at 3% after 72 hrs by poison food technique of Flack relative to control; type: functional
[13] = test system: Trichoderma hamatum; assay: Antifungal activity against Trichoderma hamatum assessed as radial growth at 0.5% after 24 hrs by poison food technique of Flack relative to control; type: functional
[14] = test system: Trichoderma koningii; assay: Antifungal activity against Trichoderma koningii assessed as radial growth at 3% after 24 hrs by poison food technique of Flack relative to control; type: functional; in short: as §1
[15] = test system: Aspergillus niger; assay: Antifungal activity against Aspergillus niger assessed as radial growth at 1% after 72 hrs by poison food technique of Flack relative to control; type: functional
[16] = test system: Aspergillus niger; assay: Antifungal activity against Aspergillus niger assessed as radial growth at 3% after 72 hrs by poison food technique of Flack relative to control; type: functional
[17] = test system: Trichoderma koningii; assay: Antifungal activity against Trichoderma koningii assessed as radial growth at 7% after 48 hrs by poison food technique of Flack relative to control; type: functional; in short: as §1
[18] = test system: Aspergillus niger; assay: Antifungal activity against Aspergillus niger assessed as radial growth at 7% after 24 hrs by poison food technique of Flack relative to control; type: functional
[19] = test system: Trichoderma hamatum; assay: Antifungal activity against Trichoderma hamatum assessed as radial growth at 7% after 24 hrs by poison food technique of Flack relative to control; type: functional; in short: as §1
[20] = test system: Trichoderma hamatum; assay: Antifungal activity against Trichoderma hamatum assessed as radial growth at 7% after 24 hrs by poison food technique of Flack; type: functional, organism-based
In short: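 Poisoned-food method: acetone stock mixed into molten sterilized potato dextrose agar to final 0.5, 1, 3, 5 or 7%, poured into 90 mm plates. Plates were inoculated with a 9 mm mycelial disc from a 4-day-old pure culture and incubated at 25 ± 1 °C. Colony diameter (mm) was read every 24 h; mean of three replicates.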

[21] = test system: Aspergillus niger; assay: Antifungal activity against Aspergillus niger assessed as radial growth at 1% after 24 hrs by poison food technique of Flack relative to control; type: functional
[22] = test system: Trichoderma koningii; assay: Antifungal activity against Trichoderma koningii assessed as radial growth at 7% after 24 hrs by poison food technique of Flack relative to control; type: functional; in short: as §1
[23] = test system: Trichoderma hamatum; assay: Antifungal activity against Trichoderma hamatum assessed as radial growth at 1% after 24 hrs by poison food technique of Flack relative to control; type: functional
[24] = test system: Trichoderma hamatum; assay: Antifungal activity against Trichoderma hamatum; type: functional
[25] = test system: Aspergillus niger; assay: Antifungal activity against Aspergillus niger assessed as radial growth at 7% after 48 hrs by poison food technique of Flack relative to control; type: functional
[26] = test system: Trichoderma hamatum; assay: Antifungal activity against Trichoderma hamatum assessed as radial growth at 3% after 24 hrs by poison food technique of Flack relative to control; type: functional
[27] = test system: Trichoderma hamatum; assay: Antifungal activity against Trichoderma hamatum assessed as radial growth at 5% after 72 hrs by poison food technique of Flack relative to control; type: functional; in short: as §1
[28] = test system: Aspergillus niger; assay: Antifungal activity against Aspergillus niger assessed as radial growth at 3% after 48 hrs by poison food technique of Flack relative to control; type: functional
[29] = test system: Aspergillus niger; assay: Antifungal activity against Aspergillus niger assessed as radial growth at 3% after 24 hrs by poison food technique of Flack relative to control; type: functional
[30] = test system: Aspergillus niger; assay: Antifungal activity against Aspergillus niger; type: functional
[31] = test system: Trichoderma koningii; assay: Antifungal activity against Trichoderma koningii assessed as radial growth at 7% after 72 hrs by poison food technique of Flack relative to control; type: functional; in short: as §1
[32] = test system: Trichoderma koningii; assay: Antifungal activity against Trichoderma koningii assessed as radial growth at 1% after 24 hrs by poison food technique of Flack relative to control; type: functional; in short: as §1
[33] = test system: Trichoderma koningii; assay: Antifungal activity against Trichoderma koningii assessed as radial growth at 1% after 48 hrs by poison food technique of Flack relative to control; type: functional; in short: as §1
[34] = test system: Aspergillus niger; assay: Antifungal activity against Aspergillus niger assessed as radial growth at 7% after 72 hrs by poison food technique of Flack relative to control; type: functional
[35] = test system: Trichoderma koningii; assay: Antifungal activity against Trichoderma koningii assessed as radial growth at 5% after 72 hrs by poison food technique of Flack relative to control; type: functional; in short: as §1
[36] = test system: Trichoderma hamatum; assay: Antifungal activity against Trichoderma hamatum assessed as radial growth at 0.5% after 48 hrs by poison food technique of Flack relative to control; type: functional
[37] = test system: Trichoderma hamatum; assay: Antifungal activity against Trichoderma hamatum assessed as radial growth at 1% after 72 hrs by poison food technique of Flack relative to control; type: functional
[38] = test system: Aspergillus niger; assay: Antifungal activity against Aspergillus niger assessed as radial growth at 5% after 72 hrs by poison food technique of Flack relative to control; type: functional
[39] = test system: Trichoderma koningii; assay: Antifungal activity against Trichoderma koningii; type: functional
[40] = test system: Aspergillus niger; assay: Antifungal activity against Aspergillus niger assessed as radial growth at 5% after 48 hrs by poison food technique of Flack relative to control; type: functional
[41] = test system: Trichoderma koningii; assay: Antifungal activity against Trichoderma koningii assessed as radial growth at 0.5% after 48 hrs by poison food technique of Flack relative to control; type: functional; in short: as §1
[42] = test system: Trichoderma koningii; assay: Antifungal activity against Trichoderma koningii assessed as radial growth at 3% after 48 hrs by poison food technique of Flack relative to control; type: functional; in short: as §1
[43] = test system: Trichoderma hamatum; assay: Antifungal activity against Trichoderma hamatum assessed as radial growth at 1% after 48 hrs by poison food technique of Flack relative to control; type: functional
[44] = test system: Trichoderma hamatum; assay: Antifungal activity against Trichoderma hamatum assessed as radial growth at 5% after 48 hrs by poison food technique of Flack relative to control; type: functional; in short: as §1
[45] = test system: Trichoderma hamatum; assay: Antifungal activity against Trichoderma hamatum assessed as radial growth at 0.5% after 72 hrs by poison food technique of Flack relative to control; type: functional

CCOC(=O)C1=C(C)NC(=S)NC1c1ccccc1 (stereo not given)
inhibition (INH) [1]: 89.18% | inhibition (INH) [2]: 0% | inhibition (INH) [3]: 0% | inhibition (INH) [4]: 100% | inhibition (INH) [5]: 62.71% | inhibition (INH) [6]: 0% | inhibition (INH) [7]: 0% | inhibition (INH) [8]: 89.2% | inhibition (INH) [9]: 67.62% | inhibition (INH) [10]: 33.33% | inhibition (INH) [11]: 0% | inhibition (INH) [12]: 37.65% | inhibition (INH) [13]: 17.13% | inhibition (INH) [14]: 56.03% | inhibition (INH) [15]: 0% | inhibition (INH) [16]: 36.36% | inhibition (INH) [17]: 90.96% | inhibition (INH) [18]: 100% | inhibition (INH) [19]: 100% | Activity [20]: Active | inhibition (INH) [21]: 0% | inhibition (INH) [22]: 91.34% | inhibition (INH) [23]: 47.78% | MIC [24]: 0.025 µg/mL (≈ 0.0905 µM) | inhibition (INH) [25]: 100% | inhibition (INH) [26]: 67.13% | inhibition (INH) [27]: 94.96% | inhibition (INH) [28]: 47.81% | inhibition (INH) [29]: 33.33% | MIC [30]: 0.35 µg/mL (≈ 1.27 µM) | inhibition (INH) [31]: 84.42% | inhibition (INH) [32]: 0% | inhibition (INH) [33]: 0% | inhibition (INH) [34]: 100% | inhibition (INH) [35]: 79.82% | inhibition (INH) [36]: 8.81% | inhibition (INH) [37]: 0% | inhibition (INH) [38]: 55.63% | MIC [39]: 0.025 µg/mL (≈ 0.0905 µM) | inhibition (INH) [40]: 54.54% | inhibition (INH) [41]: 0% | inhibition (INH) [42]: 68.08% | inhibition (INH) [43]: 18.65% | inhibition (INH) [44]: 93% | inhibition (INH) [45]: 0%

CCOC(=O)C1=C(C)NC(=O)NC1c1ccc(N(C)C)cc1 (stereo not given)
inhibition (INH) [1]: 84.2% | inhibition (INH) [2]: 35.69% | inhibition (INH) [3]: 47.25% | inhibition (INH) [4]: 96.38% | inhibition (INH) [5]: 59.58% | inhibition (INH) [6]: 45.53% | inhibition (INH) [7]: 4% | inhibition (INH) [8]: 100% | inhibition (INH) [9]: 75.31% | inhibition (INH) [10]: 100% | inhibition (INH) [11]: 48.29% | inhibition (INH) [12]: 73.04% | inhibition (INH) [13]: 0% | inhibition (INH) [14]: 84% | inhibition (INH) [15]: 46.4% | inhibition (INH) [16]: 74.11% | inhibition (INH) [17]: 87.09% | inhibition (INH) [18]: 100% | inhibition (INH) [19]: 100% | Activity [20]: Active | inhibition (INH) [21]: 42.85% | inhibition (INH) [22]: 100% | inhibition (INH) [23]: 0% | MIC [24]: 0.025 µg/mL (≈ 0.0824 µM) | inhibition (INH) [25]: 100% | inhibition (INH) [26]: 77.38% | inhibition (INH) [27]: 86.83% | inhibition (INH) [28]: 75% | inhibition (INH) [29]: 100% | MIC [30]: 0.35 µg/mL (≈ 1.15 µM) | inhibition (INH) [31]: 80% | inhibition (INH) [32]: 9.36% | inhibition (INH) [33]: 48.38% | inhibition (INH) [34]: 100% | inhibition (INH) [35]: 79.15% | inhibition (INH) [36]: 0% | inhibition (INH) [37]: 0% | inhibition (INH) [38]: 88.42% | MIC [39]: 0.025 µg/mL (≈ 0.0824 µM) | inhibition (INH) [40]: 87.5% | inhibition (INH) [41]: 9.67% | inhibition (INH) [42]: 64.51% | inhibition (INH) [43]: 0% | inhibition (INH) [44]: 93.38% | inhibition (INH) [45]: 0%
